Activity calls are given as the source filed them. No cut-off for these calls is given here.

The subject of series [1] is Lung. Nature of the series: Antiinflammatory activity in C57bl/6 mouse precision-cut lung slices assessed as effect on LPS/IFNgamma-induced HDAC2 gene expression at 1 to 10 uM preincubated for 20 hrs followed by LPS/IFNgamma stimulation and measured after 4 hrs by RT-qPCR analysis. Type of series: functional, tissue-based. Conditions: dose 1-10 µM, time 24.0 hrs. For orientation: Quantitative PCR measures a nucleic acid by following its amplification.

Series [2] concerns Lung. The experiment in a line: Antiinflammatory activity in C57bl/6 mouse precision-cut lung slices assessed as upregulation of LPS/IFNgamma-induced IkappaBalpha expression at 1 to 10 uM preincubated for 20 hrs followed by LPS/IFNgamma stimulation and measured after 4 hrs by Western blot analysis. Type of series: functional, tissue-based. The conditions noted are these: dose 1-10 µM, time 24.0 hrs. On the technique in general: A western blot detects proteins with antibodies after separation by electrophoresis.

Series [3] relates to RAW264.7. The experiment in a line: Effect on HDAC3-NFkappaB p65 protein-protein interaction in LPS/IFNgamma-stimulated mouse RAW264.7 cells at 1 uM preincubated for 20 hrs followed by LPS/IFNgamma stimulation and measured after 1 hr by immunoprecipitation analysis. It is filed as cell-based. The method in brief:
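RAW 264.7 cells treated for 20 h, then LPS/IFNγ-stimulated. Lysates rotated 4 h at 4 °C and cleared. NF-κB p65 immunoprecipitated with mouse monoclonal antibody overnight at 4 °C, then Protein A/G agarose for 6 h at 4 °C, followed by washes. Immunoblot for HDAC 3, densitometry normalized to NF-κB p65. Mean ± SD of 3 experiments.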

Series [4] has as its system RAW264.7. Nature of the series: Antiinflammatory activity in mouse RAW264.7 cells assessed as effect on LPS/IFNgamma-induced TNFalpha gene expression at 1 uM preincubated for 20 hrs followed by LPS/IFNgamma stimulation and measured after 4 hrs by RT-qPCR analysis. Type of series: functional, cell-based. Conditions: time 24.0 hrs. The procedure, abridged: (§1)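 RAW 264.7 macrophages in DMEM/10% FBS received 1 μM RGFP966 for 20 h, with LPS/IFNγ for the last 4 h. Washed with cold DPBS, total RNA isolated, integrity checked by 28S/18S. RT-qPCR by comparative Ct (2−ΔΔCt), fold change versus LPS/IFNγ control. Mean ± SD of 3–5 independent experiments.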

For series [5], the system named is Lung. Nature of the series: Antiinflammatory activity in C57bl/6 mouse precision-cut lung slices assessed as upregulation of LPS/IFNgamma-induced IL-10 gene expression at 1 to 10 uM preincubated for 20 hrs followed by LPS/IFNgamma stimulation and measured after 4 hrs by RT-qPCR analysis relative to control. Type of series: functional. Conditions: dose 1-10 µM; time 24 hrs. The method in brief: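 PCLS, 250 μm thick, cut from agarose-filled lungs of male C57bl/6 mice (24–28 g, 8–10 weeks). Three slices per well at 37 °C, 5% CO2. Slices received RGFP966 at 1 and 10 μM final for 20 h, with 10 ng/ml LPS and 10 ng/ml IFNγ stimulation. RNA isolated; RT-qPCR fold change versus LPS/IFNγ control by 2−ΔΔCt. Mean ± SD, n = 3–5.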

Series [6] deals with RAW264.7. Nature of the series: Antiinflammatory activity in LPS/IFNgamma-stimulated mouse RAW264.7 cells assessed as effect on NF-kappaB p65 expression preincubated for 20 hrs followed by LPS/IFNgamma stimulation and measured after 4 hrs by Western blot analysis. Type of series: functional, cell-based. Conditions: time 24.0 hrs.
Series [7] concerns HASMC. The experiment in a line: Antiinflammatory activity in HASMC cells assessed as effect on LPS/IFNgamma-induced IL-10 gene expression at 2 uM […] by RT-qPCR analysis. Type of series: functional, cell-based. The conditions noted are these: Homo sapiens. The method in brief:
(§2)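 HBE cells (passage 73–103) or immortalized hASM cells (2–3 donors, passage 27–35), serum-starved. Then 2 μM RGFP966 for 20 h, with LPS/IFNγ for the last 4 h. Total RNA isolated; RT-qPCR by 2−ΔΔCt, fold change versus LPS/IFNγ control. Mean ± SD of 3–5 independent experiments.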

Series [8] has as its target T1, Histone deacetylase 3 (Mus musculus) (UniProt O88895).
T1 sequence (whole entry): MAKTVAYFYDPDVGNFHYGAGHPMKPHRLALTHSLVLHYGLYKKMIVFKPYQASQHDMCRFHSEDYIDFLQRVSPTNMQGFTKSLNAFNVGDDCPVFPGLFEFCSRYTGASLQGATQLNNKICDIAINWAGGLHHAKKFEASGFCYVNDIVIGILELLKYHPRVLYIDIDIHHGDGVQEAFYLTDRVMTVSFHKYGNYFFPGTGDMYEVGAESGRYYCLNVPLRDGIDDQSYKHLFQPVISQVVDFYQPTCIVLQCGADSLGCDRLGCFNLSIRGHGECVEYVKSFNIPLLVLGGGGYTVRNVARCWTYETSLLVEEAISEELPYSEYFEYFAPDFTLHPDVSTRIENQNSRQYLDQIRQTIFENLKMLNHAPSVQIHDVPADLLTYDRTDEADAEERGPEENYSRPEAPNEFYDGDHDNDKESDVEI
Nature of the series: Inhibition of HDAC3 in mouse RAW264.7 cells assessed as effect on histone H4 acetylation measured after 20 hrs by Western blot analysis. Type of series: cell-based. The procedure, abridged: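 Histones extracted from RAW 264.7 cells after 20 h inhibitor treatment, protein quantified by micro BCA (BSA standard), and H3 and H4 acetylation assessed by Western blot versus vehicle-treated cells.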

Another series relates to HBE. The experiment in a line: Antiinflammatory activity in HBE cells assessed as effect on LPS/IFNgamma-induced TNFalpha gene expression at 2 uM […] by RT-qPCR analysis. It is filed as functional, cell-based. The conditions noted are these: Homo sapiens. The method in brief:
as §2

Series [9] deals with T1, Histone deacetylase 3 (Mus musculus). Nature of the series: Effect on HDAC3 nuclear localization in LPS/IFNgamma-stimulated mouse RAW264.7 cells preincubated for 20 hrs followed by LPS/IFNgamma stimulation and measured after 1 hr by Hoechst staining based confocal laser scanning microscopy. Type of series: cell-based. The procedure, abridged:
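RAW 264.7 cells at 20,000 cells/cm2 received 1 μM RGFP966 for 20 h, then 1 h LPS/IFNγ. Fixed in 4% formaldehyde, permeabilized with 0.25% Triton X-100, blocked with 5% BSA. Primary antibodies 2 h at 4 °C, AlexaFluor secondaries 1 h, Hoechst nuclear stain. Confocal imaging at 630×; 4 independent experiments.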

The nature of series [10]: Toxicity in C57bl/6 mouse precision-cut lung slices assessed as effect on tissue viability up to 10 uM measured after 20 hrs by LDH release assay. Type of series: tissue-based. The procedure, abridged:
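PCLS (250 μm) from male C57bl/6 mice, agarose-filled lungs, washed four times, 3 slices/well at 37 °C 5% CO2; inhibitor at 1 and 10 μM for 20 h. LDH in medium measured on automatic analyzer, expressed relative to maximal release from 3 slices lysed with 1% Triton X-100 (30 min, 37 °C).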

In series [11] the test system is RAW264.7. Nature of the series: Antiinflammatory activity in mouse RAW264.7 cells assessed as effect on LPS/IFNgamma-induced iNOS gene expression at 1 uM preincubated for 20 hrs followed by LPS/IFNgamma stimulation and measured after 4 hrs by RT-qPCR analysis. Conditions: time 24.0 hrs. It is filed as functional, cell-based. The procedure, abridged:
as §1

Series [12] relates to HASMC. Nature of the series: Antiinflammatory activity in HASMC cells assessed as effect on LPS/IFNgamma-induced IL-6 gene expression at 2 uM […] and measured after 4 hrs by RT-qPCR analysis. The conditions noted are these: Homo sapiens. It is filed as functional, cell-based. The procedure, abridged: as §2
In series [13] the test system is RAW264.7. The experiment in a line: Antiinflammatory activity in LPS/IFNgamma-stimulated mouse RAW264.7 cells assessed as effect on HDAC3 mRNA expression preincubated for 20 hrs followed by LPS/IFNgamma stimulation and measured after 4 hrs by RT-qPCR analysis. Type of series: functional, cell-based. The conditions noted are these: time 24.0 hrs.
The subject of series [14] is RAW264.7. The experiment in a line: Antiinflammatory activity in LPS/IFNgamma-stimulated mouse RAW264.7 cells assessed as effect on IkappaBalpha expression preincubated for 20 hrs followed by LPS/IFNgamma stimulation and measured after 4 hrs by Western blot analysis. It is filed as functional, cell-based. Conditions: time 24.0 hrs.

As to `Nc1cc(F)ccc1NC(=O)/C=C/c1cnn(C/C=C/c2ccccc2)c1`, the result with Lung [1], in the series with RAW264.7 [3], in the series on RAW264.7 [4], in the series on RAW264.7 [6], in the series with HASMC [7] and with HBE was inactive. Moreover, the result (in series [9]; in the series with RAW264.7 [11]; with HASMC [12]; in the series on RAW264.7 [13]; in the series with RAW264.7 [14]) was inactive. The outcome with Lung [2] was Active. In addition, the “fold change (FC)” value in the series with Lung [5] was found to be 2. Further, the inhibition result in series [8] is “inactive”. Also, in [10], the Activity result was “Non-Toxic”.

For the origin of these results see ChEMBL document CHEMBL5653624 (Biochem Pharmacol, 2016).
